KCNQ1 inh = inhibitors of human KCNQ1 potassium channel; P51787; B-score at 10 µM; CHO-K1 KCNQ1, FluxOR thallium flux fluorescence; stronger effect = higher value; actives 1.3% (n = 310,000); AID 2642;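 active means compounds whose thallium flux B-score, printed positive for inhibition, exceeds three library SD while starting fluorescence stays within three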;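 further: channel opened by potassium depolarization with thallium stimulus after 20 min compound exposure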
hERG rescue = shields human hERG channel from block by proarrhythmic agents | Q12809 | CHO-hERG, FluxOR thallium flux, dofetilide IC70 present | activation (rescue from dofetilide block), less the hit threshold, % at 10 µM | actives 0.51% (n = 310,000) | AID 1511;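 active means activation above the mean of controls blocked by dofetilide plus 5 SD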;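 further: thallium influx through hERG after potassium depolarization seen as dye fluorescence rise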
KCNQ1 pot = human KCNQ1 channel potentiation or activation | actives 0.35% (n = 310,000) | P51787 | CHO-K1 KCNQ1, thallium flux FluxOR fluorescence; stronger effect = higher value | B-score at 10 µM;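 active means fluorescence ratio B-score, a plate-corrected score, at least three library SD, with initial intensity B-score within 5 SD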
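assay system = KCNQ1-transfected CHO-K1 cells | medium = assay buffer with matched DMSO | probe or stimulus = depolarizing K+/Tl+ stimulus, K2SO4 and Tl2SO4 each 12.5 mM in 5x stock | dosing = single dose | incubation = dye 90 min, compound 20 min, room temperature | detection = kinetic FluxOR fluorescence, 10 s baseline plus 110 s post-stimulus | evaluation = ratio B score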
KCNK9 inh = blocks the human KCNK9 two-pore domain potassium channel; Q9NPC2; B-score at 10 µM; HEK293 KCNK9, FluxOR thallium flux fluorescence; stronger effect = lower value; actives 1.2% (n = 310,000); AID 488922;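 active means ratio B-score over 3 SD below the library mean, with starting fluorescence within 5 SD of its mean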;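 further: negative B-score means less thallium flux so channel inhibition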
Kir21 block = blocks the mouse Kir2.1 inward-rectifier potassium channel; P35561; HEK293-Kir2.1, FluxOR thallium flux fluorescence; stronger effect = lower value; B-score at 10 µM; actives 0.85% (n = 310,000);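 active means fluorescence ratio B-score at or below minus 3 SD of library scores, with starting-brightness B-score within 2 SD, cut at about -4.2 in these data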;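 further: channel flux triggered by added potassium and thallium sulfate stimulus; B-score of peak minus minimum fluorescence over baseline after thallium stimulus; more negative B-score means stronger Kir2.1 block with less thallium influx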
Target sequence (P35561 whole entry, looked up): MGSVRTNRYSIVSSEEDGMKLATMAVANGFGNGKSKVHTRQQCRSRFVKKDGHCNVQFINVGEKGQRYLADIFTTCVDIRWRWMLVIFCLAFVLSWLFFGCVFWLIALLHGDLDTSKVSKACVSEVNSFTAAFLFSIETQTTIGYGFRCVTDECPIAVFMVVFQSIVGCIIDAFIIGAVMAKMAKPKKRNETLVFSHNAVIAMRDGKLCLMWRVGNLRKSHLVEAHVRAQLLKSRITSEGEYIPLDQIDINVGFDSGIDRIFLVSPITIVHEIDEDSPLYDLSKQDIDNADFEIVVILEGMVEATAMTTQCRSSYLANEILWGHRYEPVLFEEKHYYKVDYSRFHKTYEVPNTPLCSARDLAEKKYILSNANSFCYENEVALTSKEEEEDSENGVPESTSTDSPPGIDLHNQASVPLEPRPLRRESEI
KCNK3 inh = human KCNK3 channel inhibition, primary screen; B-score at 10 µM; actives 0.84% (n = 340,000); AID 602410; CHO-KCNK3 thallium flux, FluxOR fluorescence; stronger effect = lower value; O14649;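 active means B-score under library mean minus 4 SD, starting fluorescence ratio at most library mean plus 5 SD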;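 further: more negative B-score means stronger inhibition of thallium flux through KCNK3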
KCNK3 inh conf = confirmation of human KCNK3 two-pore domain potassium channel inhibitors. shares compounds with KCNK3 inh. CHO-KCNK3 thallium flux, FluxOR fluorescence; 0% buffer, 100% carvedilol maximal block. ratio percent of control, % at 10 µM. actives 99% (n = 2,400);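 active means ratio percent of control, averaged over triplicates, above buffer control mean plus 5 SD, cut at about 64% in these data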;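 further: ratio is the fluorescence rise from min to max over baseline after thallium stimulus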
KCNK3 noninduced = activity in cells without induced KCNK3 expression | shares compounds with KCNK3 inh | non-induced KCNK3 parental cells, FluxOR thallium flux; stronger effect = lower value | thallium flux ratio (lower = more inhibition) at 10 µM | actives 40% (n = 2,400) | AID 651747;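 active means thallium flux ratio, averaged over three wells, more than 5 SD below the buffer control mean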;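 further: host cells are CHO cells without KCNK3 induction; ratio is peak minus trough fluorescence over baseline then normalized to buffer controls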
Starred values were filed as active, the others as inactive; i = inactive; nt = not tested or not shown. A selection: hits, their analogues and other compounds. The true share with any hit is near 3.7%.

SMILES	KCNQ1 inh	hERG rescue	KCNQ1 pot	KCNK9 inh	Kir21 block	KCNK3 inh	KCNK3 inh conf	KCNK3 noninduced
CC(=O)c1ccc(N2CCN(S(=O)(=O)c3csc(C(N)=O)c3)CC2)cc1	i	-4.6	i	i	-0.03	i	nt	nt
Cc1ccc(C(=O)N(CC(=O)NC2CCCC2)c2ccccc2Cl)s1	i	-3.8	i	i	1.77	i	nt	nt
CCCn1nc([N+](=O)[O-])c(C(C#N)c2nc3ccccc3s2)c(Cl)c1=O (centres undefined)	14*	-22.7	i	i	-3.06	-8.76*	132.7*	0.108*
COc1ccc(OC)c2c1sc(=NC(=O)C1COc3ccccc3O1)n2C (centres undefined)	i	-9.6	i	i	-0.44	-9.56*	108.3*	i
C=CS(=O)(=O)c1sc(Cl)c(N2CCOCC2)c1[N+](=O)[O-]	i	-0.7	11*	i	-9.46*	-8.98*	125.3*	0.122*
CC1CCCC(C)N1S(=O)(=O)c1ccc(NC(=O)c2ccccc2C(=O)N2CCOCC2)cc1 (centres undefined)	i	-8.6	i	i	-0.85	-11.7*	91.0*	i
O=C(/C=C/c1ccccc1Cl)c1cccnc1	i	-16.9	i	i	-4.18	-9.73*	86.3*	i
CC(C)N(Cc1ccccc1)C(=O)COC(=O)CCC(=O)c1ccc(F)cc1	nt	nt	nt	nt	nt	i	nt	nt
COc1ccc(C(=O)COC(=O)C2CCN(c3ccc(C(F)(F)F)cn3)CC2)c(OC)c1	nt	nt	nt	nt	nt	i	nt	nt
CC1(C)Cc2c(cnn2-c2ccccc2)C(NC(=O)c2ccoc2)C1 (centres undefined)	i	-11.0	i	i	-1.5	i	nt	nt
COCCNC(=O)c1ccccc1NC(=O)Cc1ccccc1[N+](=O)[O-]	i	-11.9	i	i	1.19	-9.87*	0.0	i
Cc1cc(C(=O)CSc2nc3ccc(Cl)cc3[nH]2)c(C)n1C	i	-15.9	i	i	-0.72	i	nt	nt
COc1cc(CNCCCN2CCOCC2)ccc1OCC(=O)NC(C)(C)C	i	2.4	i	i	0.08	i	nt	nt
Cc1cnc(C)c(N2CCN(Cc3nc(-c4cccc(F)c4F)oc3C)CC2)n1	i	-25.0	i	i	0.75	i	nt	nt
Cc1cn([C@H]2C[C@H](O)[C@@H](CCC(=O)NCc3ccccc3)O2)c(=O)[nH]c1=O	nt	nt	nt	nt	nt	i	nt	nt
O=C(c1ccccc1)C1CCN(c2ncccc2[N+](=O)[O-])CC1	i	-10.4	i	i	-0.91	-8.81*	84.7*	i
COC(=O)Cc1c[nH]c2cccc(OCC(O)CN(Cc3ccccc3)C(C)C)c12 (centres undefined)	i	-16.2	i	-7.95*	-1.19	-8.85*	99.7*	i
Cc1ccc(NC(=O)CSc2nnc(Cc3csc(C)n3)o2)cc1	nt	nt	nt	nt	nt	i	nt	nt
COc1ccc(CCN(Cc2cc3cc(C)cc(C)c3nc2Cl)C(=O)C2CC2)cc1	i	-17.3	i	i	1.08	-10.8*	98.3*	i
COC(=O)c1c(NC2=NS(=O)(=O)c3ccccc32)sc2c1CCC(C(C)(C)C)C2 (centres undefined)	nt	nt	nt	nt	nt	i	nt	nt
CCc1ccc(N2C(=O)C(Cl)=C(N3CCCCCC3)C2=O)cc1	i	-7.1	i	-7.08*	0.23	i	116.7*	0.15*
O=C(NCC(=O)N1CCN(C/C=C/c2ccccc2)CC1)c1ccc(OC(F)F)cc1	nt	nt	nt	nt	nt	i	nt	nt
O=C(N/N=C/c1ccc(O)cc1)c1csc2c1CCCC2	i	-17.3	i	i	1.13	i	nt	nt
CCOC(=O)c1c(O)c2cccc3c2n(c1=O)CC3	i	2.0	i	i	-0.22	-9.12*	100.3*	i
COc1ccccc1-c1c(C)oc2c(CN3CCN(CCO)CC3)c(O)ccc2c1=O	i	-10.9	i	i	0.99	-19.8*	59.0*	i
SMILES	KCNQ1 inh	hERG rescue	KCNQ1 pot	KCNK9 inh	Kir21 block	KCNK3 inh	KCNK3 inh conf	KCNK3 noninduced
Cc1nn(C(C)(C)C)c(OC(=O)C2CCCC2)c1S(=O)(=O)c1ccccc1	i	-5.5	i	i	-1.64	-9.86*	90.3*	i
CCOP(=O)(OCC)c1nc(-c2ccc(Br)cc2)oc1N1CCCCC1	i	-2.8	i	i	-2.16	-10.2*	101.7*	i
CCCNC(=O)c1onc(CS(=O)(=O)c2cc(C)cc(C)c2)c1C(=O)NCCC	nt	nt	nt	nt	nt	i	nt	nt
COc1ccc(OC)c(NC(=O)c2sc3ncnc(N4CCN(c5ccccn5)CC4)c3c2C)c1	i	-1.0	i	i	1.84	-9.13*	104.3*	i
O=C(O)CSc1nnc(SCc2cccc3ccccc23)s1	i	-13.3	i	i	0.44	i	nt	nt
CC1(c2ccc(OC(F)F)cc2)NC(=O)N(CC(=O)Nc2ccc(N3CCCCC3)cc2)C1=O (centres undefined)	i	-5.7	i	i	0.63	i	nt	nt
Cc1nn(-c2ccc(Cl)c(Cl)c2)c(=O)c2ccccc12	i	-2.6	i	i	2.45	-11.3*	105.0*	i
O=C(Nc1nc2ccsc2c(=O)s1)c1ccc(F)cc1	i	-9.4	i	i	-0.96	i	nt	nt
CCOC(=O)/C(C#N)=C/c1c(N2CCN(c3ccc(OC)cc3)CC2)nc2c(C)cccn2c1=O	i	-7.9	i	i	-0.02	-12*	83.0*	0.152*
N#Cc1nc(COc2ccccc2)oc1N1CCCCCC1	i	-14.9	i	i	0.06	i	nt	nt
CCOc1ccccc1CNS(=O)(=O)c1ccc2c(c1)oc(=O)n2C	i	-2.3	i	i	-2.22	i	nt	nt
Cc1ccc(C(=O)OCC(=O)N2CCCCCC2)c(O)c1	nt	nt	nt	nt	nt	i	nt	nt
CCN(CC)c1ccc(/C=C/C(=O)c2cccnc2)cc1	i	-11.4	i	i	-1.25	i	nt	nt
C=CCOC(=O)C1=C(C)NC(=O)NC1c1cn(-c2ccccc2)nc1-c1cccs1 (centres undefined)	i	-8.1	i	i	1.57	-9.22*	119.7*	0.153*
O=C(c1ccccc1OCc1ccc(Cl)cc1)N1CCN(c2ccccn2)CC1	i	-17.7	i	i	-1.75	-9*	119.0*	i
O=C(COC(=O)C1CCN(/C=C/C(=O)C(F)(F)F)CC1)Nc1cccc(F)c1	i	-1.5	i	i	0.77	i	nt	nt
Cc1c(C(=O)Nc2ccc(Cl)cc2)c2ccccn2c1CCc1ccncc1	i	-6.9	i	i	-0.35	-9.67*	109.3*	0.14*
COc1c(C(=O)Nc2ccc(Br)cn2)ccc2ccccc12	i	-2.5	i	-7.25*	1.21	-11.4*	97.0*	0.157*

Compound activity as filed in PubChem BioAssay.
